pEC50, pIC50: −log10 of the molar value.
Tests used:
[1] = Cytotoxicity against HELF cells after by Coulter counter method; format: cell-based; conditions: human
Method in brief: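 Hel fibroblast proliferation measured by Coulter Counter cell count in presence of compound. CC₅₀ is the concentration (μM) reducing cell proliferation by 50%.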

[2] = Cytotoxicity against HELF cells assessed as alteration of cell morphology by microscopic analysis; format: cell-based; conditions: human
Method in brief: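 Uninfected Hel fibroblast cultures exposed to compound alongside antiviral assays. Minimal cytotoxic concentration (MCC) is the concentration giving microscopically visible alteration of normal cell morphology.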

HeLa = assay: Antiproliferative activity against human HeLa cells after 72 hrs by Coulter counter method; format: functional, cell-based
Method in brief: (§1)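 Cell count assay in 96-well microtiter plates; (5–7.5) × 10⁴ tumor cells per well plus test compound. Cells proliferated at 37 °C in humidified CO₂-controlled atmosphere, 48 h for murine leukemia L1210, 72 h for human lymphocytic CEM and cervix carcinoma HeLa. Counted by Coulter counter; IC₅₀ is the concentration that inhibits proliferation by 50%.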

CCRF-CEM = assay: Antiproliferative activity against human CEM cells after 72 hrs by Coulter counter method; format: functional, cell-based; method in brief: as §1
L1210 = assay: Antiproliferative activity against mouse L1210 cells after 48 hrs by Coulter counter method; format: functional, cell-based; conditions: L1210, 48 h; method in brief: as §1
Human betaherpesvirus 5 [3] = assay: Antiviral activity against Human cytomegalovirus AD169 strain infected in HELF cells assessed as inhibition of virus-induced cytopathogenicity; format: functional, organism-based; conditions: Human betaherpesvirus 5, AD169, HELF
Method in brief: (§2)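 Confluent human embryonic lung fibroblasts in 96-well plates inoculated with 100 CCID₅₀ HCMV. Residual virus removed after 1–2 h, then cultures incubated with varying compound concentrations. Cytopathicity scored once complete in untreated infected controls. EC₅₀ is the concentration reducing virus-induced cytopathicity by 50%.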

Human alphaherpesvirus 2 = assay: Antiviral activity against Human herpesvirus 2 G strain infected in HELF cells assessed as inhibition of virus-induced cytopathogenicity; format: functional, organism-based; conditions: Human alphaherpesvirus 2, strain G
Method in brief: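 Confluent Hel fibroblast cultures in 96-well plates inoculated with 100 CCID₅₀ virus in presence of varying compound concentrations. Cytopathicity recorded once complete in untreated virus-infected controls. EC₅₀ is the concentration reducing virus-induced cytopathogenicity by 50%; compounds tested up to 100 μM.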

Human betaherpesvirus 5 [4] = assay: Antiviral activity against Human cytomegalovirus Davis strain infected in HELF cells assessed as inhibition of virus-induced cytopathogenicity; format: functional, organism-based; conditions: Human betaherpesvirus 5, Davis; method in brief: as §2
Human alphaherpesvirus 1 [5] = assay: Antiviral activity against Human herpesvirus 1 KOS strain infected in HELF cells assessed as inhibition of virus-induced cytopathogenicity; format: functional, organism-based; conditions: Human alphaherpesvirus 1, KOS
Method in brief: (§3)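 Confluent human embryonic lung fibroblast monolayers in 96-well plates were infected with 100 CCID50 of virus or, for VZV, 20 PFU, in the presence of varying compound concentrations. For HCMV/VZV-type assays, residual virus was removed after 1–2 h before compound addition. Cytopathicity or plaque formation was scored once complete in untreated infected controls. Highest concentration tested was 100 μM.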

Human alphaherpesvirus 3 [6] = assay: Antiviral activity against thymidine kinase-deficient Varicella Zoster virus Oka strain infected in HELF cells assessed as inhibition of virus-induced plaque formation; format: functional, organism-based; conditions: Human alphaherpesvirus 3, strain Oka vaccine; method in brief: as §3
Human alphaherpesvirus 1 [7] = assay: Antiviral activity against thymidine kinase-deficient acyclovir-resistant Human herpesvirus 1 KOS strain infected in HELF cells assessed as inhibition of virus-induced cytopathogenicity; format: functional, organism-based; conditions: Human alphaherpesvirus 1, KOS; method in brief: as §3
Human alphaherpesvirus 3 [8] = assay: Antiviral activity against thymidine kinase-deficient Varicella Zoster virus 07-1 strain infected in HELF cells assessed as inhibition of virus-induced plaque formation; format: functional, organism-based; conditions: Human alphaherpesvirus 3, 07-1, HELF; method in brief: as §3

SMILES | CC50 [1] | MCC [2] | pIC50 (HeLa) | pIC50 (CCRF-CEM) | pIC50 (L1210) | pEC50 (Human betaherpesvirus 5 [3]) | pEC50 (Human alphaherpesvirus 2) | pEC50 (Human betaherpesvirus 5 [4]) | pEC50 (Human alphaherpesvirus 1 [5]) | pEC50 (Human alphaherpesvirus 3 [6]) | pEC50 (Human alphaherpesvirus 1 [7]) | pEC50 (Human alphaherpesvirus 3 [8]) | CC50 ([1]; HELF cells)
Nc1nc2c(ncn2COCCO)c(=O)[nH]1 [ACYCLOVIR] | > 440 µM | 250 to 440 µM | – | – | – | – | – | – | – | – | – | – | –
C#C[C@@]1(O)[C@@H](CO)O[C@@H](n2cnc3c(-c4ccc(C)cc4)ncnc32)[C@@H]1O | – | – | < 3.60 | 3.81 | 3.69 | – | – | – | – | – | – | – | –
Nc1ccn(C[C@@H](CO)OCP(=O)(O)O)c(=O)n1 [CIDOFOVIR] | – | 250 to 300 µM | – | – | – | 5.80 | 5.92 | 5.84 | 5.82 | – | – | – | –
C#C[C@@]1(O)[C@@H](CO)O[C@@H](n2cnc3c(-c4ccccc4)ncnc32)[C@@H]1O | – | – | < 3.60 | < 3.60 | < 3.60 | – | – | – | – | – | – | – | –
C#C[C@@]1(O)[C@@H](CO)O[C@@H](n2ccc3c(Cl)ccnc32)[C@@H]1O | – | 20 to 100 µM | 3.87 | 4.07 | 3.71 | < 4.00 | < 4.00 | < 4.00 | < 4.00 | < 4.00 | < 4.00 | < 4.00 | –
C#C[C@@]1(O)[C@@H](CO)O[C@@H](n2cc(Cl)c3c(N)ccnc32)[C@@H]1O | – | ≥ 100 µM | 5.77 | 5.27 | 6.01 | < 4.00 | – | 4.70 | – | < 4.00 | – | 4.76 | –
C#Cc1cn([C@@H]2O[C@H](CO)[C@](O)(C#C)[C@H]2O)c2ncnc(N)c12 | – | – | 3.94 | 4.20 | 3.80 | – | – | – | – | – | – | – | –
C#C[C@@]1(O)[C@@H](CO)O[C@@H](n2cnc3c(N)ncnc32)[C@@H]1O | – | 20 µM | – | – | – | ≤ 5.40 | < 5.40 | ≤ 5.40 | < 5.40 | 5.74 | < 5.40 | 5.79 | 0.7 to 0.73 µM
C#C[C@@]1(O)[C@@H](CO)O[C@@H](n2cc(Cl)c3c(Cl)ccnc32)[C@@H]1O | 5.25 µM | 20 to 100 µM | 5.20 | 5.89 | 4.12 | 6.29 | < 4.00 | 6.28 | 4.79 | 4.78 | 4.98 | 5.51 | –
C#C[C@@]1(O)[C@@H](CO)O[C@@H](n2cnc3c(-c4ccc(F)cc4)ncnc32)[C@@H]1O | – | – | 3.66 | 3.65 | < 3.60 | – | – | – | – | – | – | – | –
C#C[C@@]1(O)[C@@H](CO)O[C@@H](n2c(C(F)(F)F)cc3c(N)ncnc32)[C@@H]1O | – | – | < 3.60 | < 3.60 | < 3.60 | – | – | – | – | – | – | – | –
C#C[C@@]1(O)[C@@H](CO)O[C@@H](n2cc(-c3ccco3)c3c(N)ncnc32)[C@@H]1O | – | – | 4.85 | 4.77 | 4.52 | – | – | – | – | – | – | – | –
C#C[C@@]1(O)[C@@H](CO)O[C@@H](n2cc(I)c3c(N)ccnc32)[C@@H]1O | – | – | 6.74 | 6.51 | 7.36 | – | – | – | – | – | – | – | –
C#C[C@@]1(O)[C@@H](CO)O[C@@H](n2cnc3c(-c4ccc(Cl)cc4)ncnc32)[C@@H]1O | – | – | 3.77 | 3.91 | 3.65 | – | – | – | – | – | – | – | –
Nc1nc2c(ncn2COC(CO)CO)c(=O)[nH]1 [GANCICLOVIR] | – | 100 to 350 µM | – | – | – | – | – | – | – | – | – | – | –
C#C[C@@]1(O)[C@@H](CO)O[C@@H](n2cnc3c(-c4ccc(OC)cc4)ncnc32)[C@@H]1O | – | – | < 3.60 | < 3.60 | < 3.60 | – | – | – | – | – | – | – | –
CC[C@@]1(O)[C@@H](CO)O[C@@H](n2cc(Cl)c3c(N)ncnc32)[C@@H]1O | 3.41 µM | 4 to 20 µM | 5.36 | 5.59 | 5.92 | 5.75 | 6.20 | < 5.40 | 5.68 | 5.77 | 5.90 | 5.43 | –
C#C[C@@]1(O)[C@@H](CO)O[C@@H](n2cc(C(F)(F)F)c3c(N)ncnc32)[C@@H]1O | – | – | 6.12 | 6.44 | 6.96 | – | – | – | – | – | – | – | –
C#C[C@@]1(O)[C@@H](CO)O[C@@H](n2cc(Br)c3c(Cl)ccnc32)[C@@H]1O | 0.35 µM | ≥ 100 µM | 6.05 | 6.25 | 4.52 | 6.44 | < 4.00 | 6.46 | 5.18 | 5.56 | 5.23 | 5.64 | –
C#C[C@@]1(O)[C@@H](CO)O[C@@H](n2cc(I)c3c(Cl)ccnc32)[C@@H]1O | 0.16 µM | 20 to 100 µM | 5.96 | 6.59 | 4.70 | 5.64 | < 4.00 | 6.18 | < 4.00 | 5.01 | < 4.00 | 5.08 | –

Reference: ChEMBL document CHEMBL4270599, “Synthesis of a 3'-C-ethynyl-β-d-ribofuranose purine nucleoside library: Discovery of C7-deazapurine analogs as potent antiproliferative nucleosides” (Eur J Med Chem, 2018)
